SIRT5 block: SIRT5 desuccinylase inhibitors, primary screen, biochemical, fluorescence imaging, single point, set 5 | NAD-dependent protein deacylase sirtuin-5, mitochondrial (Homo sapiens), Q9NXA8 | Purified SirT5, succinyl-peptide AMC, trypsin-coupled fluorescence | inhibition, % at 15 µM | 330,000 tested, 1.1% active | AID 652115, 2013; in the data active means inhibition above about 15%; inconclusive means no clear call, values can overlap the other calls
Target sequence (Q9NXA8 whole entry, looked up): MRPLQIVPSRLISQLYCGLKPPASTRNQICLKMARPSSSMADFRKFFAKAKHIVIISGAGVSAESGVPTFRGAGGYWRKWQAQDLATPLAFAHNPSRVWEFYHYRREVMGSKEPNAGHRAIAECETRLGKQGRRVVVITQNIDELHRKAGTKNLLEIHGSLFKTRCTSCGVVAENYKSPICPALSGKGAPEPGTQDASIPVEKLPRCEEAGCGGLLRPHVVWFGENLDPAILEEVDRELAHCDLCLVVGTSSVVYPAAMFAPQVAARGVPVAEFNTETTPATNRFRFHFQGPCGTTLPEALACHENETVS
E-selectin induc: E-selectin induction in HUVECs, primary screen, imaging, HUVEC, immunofluorescence imaging, single point; P16581; normalized: neutral wells 0, TNF-alpha wells 100; activation, % at 7.58 µM; 260,000 tested, 0.37% active; AID 686992, 2013;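 active means mean E-selectin-positive cell signal at least 10% of the positive control, reached in at least 60% of replicates, without over 20% cell loss; inconclusive means no rule given, readout overlaps actives, possibly toxicity-flagged; inactive means the rest, including those meeting only one limit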
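System: HUVEC, human umbilical vein endothelial cells; quantity: 3,000 cells/well; buffer or medium: EGM-2 medium, gelatin-coated wells; dosing: single-point compound dose; detection: immunofluorescence imaging; evaluation: % PE-positive cells; benchmarks: TNF-alpha, DMSO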
DENV2 CPE: inhibitors of DENV2 cytopathic effect, primary screen, cell-based, plate reader, single concentration; CPE inhibition, % at 9.99 µM; DENV2-infected cells, cytopathic effect rescue; AID 651640, 2012; 350,000 tested, 1.7% active; in the data active means CPE inhibition above about 20%, passing the limit was not always enough; inconclusive means no clear call, values can overlap the other calls; tested in BHK-21 cells;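 further: 0% = median of neutral control wells and 100% = median of positive control wells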
ERAP1 HTS inh: human ERAP1 aminopeptidase inhibitors, primary screen, biochemical, single point, plate reader. recombinant ERAP1, Leu-AMC fluorescence, 60 min. inhibition, % at 10.7 µM. 340,000 tested, 0.15% active. AID 652197, 2013;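 active means mean replicate inhibition of at least 30%, or all replicates individually reaching that 30% level; inactive means mean below 30% and not every replicate reaching it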;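 further: 0% = neutral control wells and 100% = L-leucinethiol positive control wells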
PglD DTNB: C. jejuni PglD acetyltransferase inhibitors, primary screen, biochemical, DTNB colorimetric, single point; 360,000 tested, 0.098% active; purified PglD enzyme, DTNB colorimetric CoA detection; inhibition, % at 12.5 µM; AID 602405, 2012; UDP-N-acetylbacillosamine N-acetyltransferase PglD (Campylobacter jejuni); in the data active means inhibition above about 16%, passing the limit was not always enough; inconclusive means no clear call, values can overlap the other calls
* = called active by the depositor; ? = inconclusive; . = not tested or not shown; ! = not confirmed by another sample. An excerpt weighted towards active compounds, which were near 2.5% of everything screened.

SMILES	SIRT5 block	E-selectin induc	DENV2 CPE	ERAP1 HTS inh	PglD DTNB
CCOc1ccccc1C(=O)Nc1ccc2nc3n(c(=O)c2c1)CCCCC3	23*	1	-4	-4	0
CO[C@H](CN(C)C(=O)c1ccc2c(c1)OCO2)[C@H](C)CN([C@H](C)CO)S(=O)(=O)c1ccccc1	27*	0	4	1	-1
O=C(C[C@H]1CC[C@H](NS(=O)(=O)c2ccc(F)cc2)[C@H](CO)O1)NCc1ccncn1	8	-2	23*	1	1
CC1=[N+](C)c2ccc3ccccc3c2C1(C)C	0	196*	?	3	.
COc1cccc(OCc2cc(/C=N/n3cncn3)ccc2OC)c1	1	.	-5	1	-6
COC1=CC(=O)CC(C)C12Oc1c(Cl)c(OC)cc(OC)c1C2=O (stereo not drawn)	1	0	-4	1	1
COc1ccccc1S(=O)(=O)N(C)C[C@@H]1Oc2cc(C#CCC3CCCC3)ccc2S(=O)(=O)N([C@@H](C)CO)C[C@@H]1C	17*	0	-4	-1	1
CCOc1ccc(CCN2C(=O)C(=O)N([C@@H](Cc3ccccc3)CN3CCC[C@@H]3CN3C(=O)C(=O)NC[C@@H]3Cc3ccc(O)cc3)C[C@@H]2Cc2ccccc2)cc1	38*	0	-11	-1	2
COc1cc(OC)cc(C(=O)Nc2ccc3nc4n(c(=O)c3c2)CCCC4)c1	0	.	119*	2	1
CC(=O)Nc1ccc(NC(=O)CSc2nnc(C)c(=O)n2N)cc1	-2	.	4	-1	-2
CN(C(=O)c1ccc(NC(=O)C2CC=CCC2C(=O)O)cc1)c1ccccc1 (stereo not drawn)	.	.	.	.	-2
O=C(NCC[C@H]1CC[C@@H](NC(=O)Nc2cc(F)ccc2F)[C@H](CO)O1)Nc1ccc(F)cc1	33*	0	12	1	-2
C[C@@H]1CN([C@@H](C)CO)C(=O)c2cc(NS(C)(=O)=O)ccc2O[C@@H](C)CCCCO[C@@H]1CN(C)C(=O)Nc1ccc(C(F)(F)F)cc1	3	0	46*	-1	.
COc1ccc(S(=O)(=O)N(C)C[C@H]2OCCCC[C@@H](C)Oc3ccc(NC(=O)Nc4ccc(C(F)(F)F)cc4)cc3C(=O)N([C@H](C)CO)C[C@@H]2C)cc1	-1	0	-11	-5	1
OC[C@@H]1CN(Cc2cccc(C(F)(F)F)c2)C[C@H](n2cnc3c(NCc4ccncc4)ncnc32)O1	-1	.	1	0	1
Nc1nc(SCC(=O)Nc2ccc([N+](=O)[O-])cc2)[nH]c(=O)c1NC(=O)c1ccc(Br)o1	2	1	20*	2	2
CN(C)CC(=O)Nc1ccc2c(c1)[C@H]1C[C@@H](CC(=O)NCc3ccccc3)O[C@H](CO)[C@H]1O2	9	-1	21*	-1	-3
COc1ccc(Cl)c2sc(N3CCN(C(=O)c4ccco4)CC3)nc12	1	0	104*	0	.
O=S(=O)(N[C@H]1CC[C@@H](CCn2cc(-c3cccc(F)c3)nn2)O[C@H]1CO)c1ccc(F)cc1	1	0	8	-3	2
CN(C)CC(=O)Nc1ccc2c(c1)[C@@H]1C[C@@H](CC(=O)N3CCN(C)CC3)O[C@@H](CO)[C@@H]1O2	2	0	1	-1	3
CCCCCCN1C[C@@H](O)[C@H](n2cc(-c3ccc(F)cc3)nn2)C[C@@H]1c1ccc(C)cc1	-1	0	72*	1	3
CC(C)C[C@H](CO)Nc1nc(Nc2cccc(Cl)c2)c2ncn(C(C)C)c2n1	.	0	?	-2	4
COC(=O)Nc1ccc(S(=O)(=O)N2CCCC(C(=O)Nc3cccc4c3OCCO4)C2)cc1 (stereo not drawn)	.	.	.	.	2
CC(C)c1ccc(NC(=O)C(c2ccccc2)N2CCN(C(=O)c3ccco3)CC2)cc1 (stereo not drawn)	.	.	.	.	1
CO[C@@H]1CN(C)C(=O)c2ccc(NC(=O)CC(F)(F)F)cc2OC[C@@H](C)N(C(=O)C2CCOCC2)C[C@@H]1C	.	0	24*	1	.
SMILES	SIRT5 block	E-selectin induc	DENV2 CPE	ERAP1 HTS inh	PglD DTNB
C[C@@H]1CCCCO[C@H](CN(C)S(=O)(=O)c2ccc(Cl)cc2)[C@@H](C)CN([C@@H](C)CO)C(=O)c2cc(NS(=O)(=O)c3cccs3)ccc2O1	12	0	69*	-2	-4
COc1ccccc1-c1csc(C(C)(O)c2ccccc2)n1 (stereo not drawn)	16*	0	-10	-3	3
CCCN=C1N(CC)C[C@@H]2[C@@H]3C(=O)N(C)C(=O)[C@@H]3[C@](CC)(C(=O)OC)N12	-4	.	28*	-3	-2
CCCCC(CC)C(=O)Oc1ccc(O)c(C(C)(C)C)c1 (stereo not drawn)	19*	?	11	3	-2
C[C@H](CO)N1C[C@H](C)[C@@H](CN(C)CC2CCCCC2)Oc2c(NS(=O)(=O)c3ccc(F)cc3)cccc2C1=O	27*!	1	-8	-1	3
Cc1cc(NC(=O)CN2CCN(c3cccc(Cl)c3)CC2)no1	-2	.	.	0	.
C[C@H](CO)N1C[C@H](C)[C@H](CN(C)Cc2ccncc2)OCCCC[C@H](C)Oc2ccc(NS(=O)(=O)c3cccs3)cc2C1=O	-2	1	-3	-1	0
CCOc1ccc(OCC)c(S(=O)(=O)n2ccnc2C)c1	-2	0	-4	2	2
CC(C)CNC(=O)C1(C)CCCN1C(=O)c1csnn1 (stereo not drawn)	-1	2	1	0	4
C[C@H]1CN([C@@H](C)CO)C(=O)Cc2cc(NC(=O)Cc3cn(C)c4ccccc34)ccc2O[C@H]1CN(C)Cc1ccc(C(F)(F)F)cc1	4	258*	-6	2	2
Cc1cc(=O)c2c(ccc3c(=O)cc(C)[nH]c32)[nH]1	.	0	12	3	.
